Results of several laboratories.
Compare with care: the assays were run in different laboratories.
CDK18 with cyclin Y: Cyclin-dependent kinase 18, with cyclin Y (CDK18, Homo sapiens, UniProt Q07002)
CDK18: Cyclin-dependent kinase 18 (CDK18, Homo sapiens, UniProt Q07002)

Compound	target	test	setting	endpoint	result
O=C(Nc1cnn(-c2csc(C(=O)NC3COC3)c2)c1)Nc1ccccc1Cl	CDK18 with cyclin Y	enzyme activity, inhibitor	5 µM	remaining activity	101%
Cc1ccc(C(=O)NCc2ccsc2)cc1C#Cc1cn(C(C)C)c2ncnc(N)c12	CDK18 with cyclin Y	enzyme activity, inhibitor	1 µM	activity vs control	82%
Cc1ccc(C(=O)Nc2ccc(CN3CCN(C)CC3)c(C(F)(F)F)c2)cc1C#Cc1cnc2cccnn12	CDK18	enzyme activity, inhibitor	23.5 nM	remaining activity	89%
Nc1ncnc2occ(-c3ccc(NC(=O)Nc4cc(C(F)(F)F)ccc4F)cc3)c12	CDK18	cell-free assay, inhibitor	20 µM	remaining signal	0.1%
Fc1cccc(-n2cnc3c(NCc4nc5c(F)c(F)ccc5[nH]4)nc(N4CCOCC4)nc32)c1	CDK18	binding, competition with immobilised ligand	10 µM	binding vs control	37%
O=C(NS(=O)(=O)c1ccc(NCC2CCOCC2)c([N+](=O)[O-])c1)c1ccc(N2CCN(Cc3ccc(C(F)(F)F)cc3-c3ccc(Cl)cc3)CC2)cc1Oc1cnc2[nH]ccc2c1	CDK18	cell-free assay, competition with immobilised ligand	1 µM	remaining binding	100%
O=[N+]([O-])c1cccc2[nH]c(CNc3nc(N4CCOCC4)nc4c3ncn4-c3ccsc3)nc12	CDK18	binding, competition with immobilised ligand	10 µM	binding vs control	62%
COc1cc(Cl)c(C(=O)N[C@@H](CN[C@H]2CC[C@@H](N)CC2)Cc2ccc(C#N)cc2)cc1-c1ccc(CN[C@H](C)c2ccc(C)cc2)o1	CDK18 with cyclin Y	enzyme activity, inhibitor	1 µM	remaining activity	103%
CN1CC(Oc2cnc(C#N)cc2-c2ccn3nc(NC(=O)C4CC4)cc3c2)C1	CDK18 with cyclin Y	enzyme activity, inhibitor	1 µM	inhibition	1%
Cc1sc(C(=O)NC2COC2)cc1-n1cc(NC(=O)Nc2c(F)cccc2Cl)cn1	CDK18 with cyclin Y	enzyme activity, inhibitor	10 µM	remaining activity	119%
CSc1cccnc1N1CCN(Cc2nc3ccccc3[nH]2)CC1	CDK18	cell-free assay, competition with immobilised ligand	1 µM	remaining binding	100%
